Experimental data reported in ChEMBL document CHEMBL4425169 (ACS Med Chem Lett, 2016).

What was measured:
[1] = Oral bioavailability in rat at 1 mg/kg; assay type: ADME, organism-based; settings: in vivo
Rattus norvegicus [2] = test: Diuretic activity in Sprague-Dawley rat at 1 mg/kg via oral gavage administered 30 mins prior to void induction by loading saline measured upto 4 hrs relative to vehicle treated control; assay type: functional
How it was run: (§1)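 Acute rat diuresis model in male-unspecified Sprague-Dawley rats, single oral dose, urine collected over 4 h. Urine volume, sodium excretion and potassium excretion expressed as fold increase over vehicle-treated controls; n = 5 per group; significance tested against vehicle.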

[3] = Volume of distribution at steady state in rat at 0.5 mg/kg, iv or 1 mg/kg, po; assay type: ADME, organism-based; settings: in vivo, read-out: Vdss
[4] = Half life in rat at 0.5 mg/kg, iv or 1 mg/kg, po; assay type: ADME, organism-based; settings: in vivo
[5] = target: T1, Voltage-gated inwardly rectifying potassium channel KCNH2 (Homo sapiens, UniProt Q12809); test: Displacement of [35S]MK-499 from human ERG
T1 sequence (Q12809 whole entry): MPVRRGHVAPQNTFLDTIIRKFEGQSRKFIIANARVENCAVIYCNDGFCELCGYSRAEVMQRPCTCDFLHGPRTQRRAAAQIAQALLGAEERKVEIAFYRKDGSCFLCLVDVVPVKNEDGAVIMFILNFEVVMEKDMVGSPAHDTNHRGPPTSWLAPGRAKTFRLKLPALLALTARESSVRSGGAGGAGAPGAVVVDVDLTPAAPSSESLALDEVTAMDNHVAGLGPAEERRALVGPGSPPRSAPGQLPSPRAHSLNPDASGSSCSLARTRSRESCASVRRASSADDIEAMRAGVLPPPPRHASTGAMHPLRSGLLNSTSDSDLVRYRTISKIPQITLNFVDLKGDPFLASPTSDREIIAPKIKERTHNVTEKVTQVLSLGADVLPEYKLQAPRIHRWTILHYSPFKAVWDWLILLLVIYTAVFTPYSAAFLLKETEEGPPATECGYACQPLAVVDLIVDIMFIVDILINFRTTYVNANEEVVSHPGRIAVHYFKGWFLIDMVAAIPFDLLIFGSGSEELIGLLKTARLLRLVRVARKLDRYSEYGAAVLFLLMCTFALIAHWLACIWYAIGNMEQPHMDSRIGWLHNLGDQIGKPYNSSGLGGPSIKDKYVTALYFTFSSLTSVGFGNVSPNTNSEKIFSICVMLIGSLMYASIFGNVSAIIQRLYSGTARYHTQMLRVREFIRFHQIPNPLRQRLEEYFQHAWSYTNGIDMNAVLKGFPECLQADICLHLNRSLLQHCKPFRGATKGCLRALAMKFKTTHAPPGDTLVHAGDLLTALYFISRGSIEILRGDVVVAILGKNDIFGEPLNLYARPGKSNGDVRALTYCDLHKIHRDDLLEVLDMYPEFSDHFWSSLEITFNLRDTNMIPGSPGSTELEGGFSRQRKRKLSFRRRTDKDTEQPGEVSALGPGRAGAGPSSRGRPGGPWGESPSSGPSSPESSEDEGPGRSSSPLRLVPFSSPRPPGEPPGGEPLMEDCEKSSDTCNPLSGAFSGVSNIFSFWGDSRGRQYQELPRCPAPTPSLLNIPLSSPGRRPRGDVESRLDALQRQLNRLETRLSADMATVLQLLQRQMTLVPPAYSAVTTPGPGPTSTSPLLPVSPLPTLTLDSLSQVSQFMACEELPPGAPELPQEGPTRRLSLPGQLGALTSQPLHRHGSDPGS

Rattus norvegicus [6] = test: Kaliuretic activity in Sprague-Dawley rat at 1 mg/kg via oral gavage administered 30 mins prior to void induction by loading saline measured upto 4 hrs relative to vehicle treated control; assay type: functional; how it was run: as §1
Rattus norvegicus [7] = test: Natriuretic activity in Sprague-Dawley rat at 3 mg/kg via oral gavage administered 30 mins prior to void induction by loading saline measured upto 4 hrs relative to vehicle treated control; assay type: functional
How it was run: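 Acute 4 h diuresis/natriuresis study in SD rats given a single oral dose, n = 5 per group. Urinary sodium output is expressed as fold increase over vehicle-treated animals, with significance tested against vehicle.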

[8] = Dose normalized AUC in rat at 1 mg/kg, po; assay type: ADME, organism-based; settings: in vivo
Rattus norvegicus [9] = test: Natriuretic activity in Sprague-Dawley rat at 0.3 mg/kg via oral gavage administered 30 mins prior to void induction by loading saline measured upto 4 hrs relative to vehicle treated control; assay type: functional; how it was run: as §1
[10] = target: T1, Voltage-gated inwardly rectifying potassium channel KCNH2; test: Inhibition of human ERG after 6 mins by electrophysiological assay
Rattus norvegicus [11] = test: Diuretic activity in Sprague-Dawley rat at 0.3 mg/kg via oral gavage administered 30 mins prior to void induction by loading saline measured upto 4 hrs relative to vehicle treated control; assay type: functional; how it was run: as §1
Rattus norvegicus [12] = test: Natriuretic activity in Sprague-Dawley rat at 1 mg/kg via oral gavage administered 30 mins prior to void induction by loading saline measured upto 4 hrs relative to vehicle treated control; assay type: functional; how it was run: as §1
[13] = Clearance in rat at 0.5 mg/kg, iv or 1 mg/kg, po; assay type: ADME, organism-based; settings: in vivo
Rattus norvegicus [14] = test: Kaliuretic activity in Sprague-Dawley rat at 3 mg/kg via oral gavage administered 30 mins prior to void induction by loading saline measured upto 4 hrs relative to vehicle treated control; assay type: functional; how it was run: as §1
Rattus norvegicus [15] = test: Kaliuretic activity in Sprague-Dawley rat at 0.3 mg/kg via oral gavage administered 30 mins prior to void induction by loading saline measured upto 4 hrs relative to vehicle treated control; assay type: functional; how it was run: as §1
Rattus norvegicus [16] = test: Diuretic activity in Sprague-Dawley rat at 3 mg/kg via oral gavage administered 30 mins prior to void induction by loading saline measured upto 4 hrs relative to vehicle treated control; assay type: functional
How it was run: (§2)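 Acute 4 h study in Sprague-Dawley rats after oral dosing, n = 5 per group. Urine volume and sodium and potassium excretion were expressed as fold increase over vehicle-treated animals. Significance was tested versus vehicle (p < 0.05 or p < 0.01).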

[17] = target: T2, ATP-sensitive inward rectifier potassium channel 1 (Homo sapiens, UniProt P48048); test: Inhibition of ROMK (unknown origin) after 30 mins by 86Rb+ efflux assay
T2 sequence (P48048 whole entry): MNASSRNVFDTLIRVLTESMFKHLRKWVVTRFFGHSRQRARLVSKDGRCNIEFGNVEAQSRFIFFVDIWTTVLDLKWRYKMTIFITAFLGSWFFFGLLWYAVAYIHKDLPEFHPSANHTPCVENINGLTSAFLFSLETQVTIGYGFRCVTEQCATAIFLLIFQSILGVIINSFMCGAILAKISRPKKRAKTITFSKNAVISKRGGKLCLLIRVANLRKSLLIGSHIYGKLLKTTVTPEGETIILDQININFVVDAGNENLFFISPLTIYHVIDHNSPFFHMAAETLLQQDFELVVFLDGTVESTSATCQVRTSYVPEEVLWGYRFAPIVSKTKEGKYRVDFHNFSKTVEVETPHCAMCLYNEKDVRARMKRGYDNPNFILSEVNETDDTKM

Homo sapiens [18] = organism: Homo sapiens; test: Selectivity ratio of IC50 for human ERG to IC50 for ROMK (unknown origin)
Rattus norvegicus [19] = test: Diuretic activity in Sprague-Dawley rat at 10 mg/kg via oral gavage administered 30 mins prior to void induction by loading saline measured upto 4 hrs relative to vehicle treated control; assay type: functional; how it was run: as §2
Rattus norvegicus [20] = test: Natriuretic activity in Sprague-Dawley rat at 10 mg/kg via oral gavage administered 30 mins prior to void induction by loading saline measured upto 4 hrs relative to vehicle treated control; assay type: functional; how it was run: as §2
[21] = Oral bioavailability in rat at 2 mg/kg; assay type: ADME, organism-based; settings: in vivo
How it was run: (§3)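 Rats dosed once at 1 mg/kg IV and, separately, 2 mg/kg PO, with n = 3. Derived parameters were plasma clearance, Vdss, dose-normalized oral AUC (μM·h·kg/mg), half-life, and oral bioavailability (F%).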

[22] = Half life in rat at 1 mg/kg, iv or 2 mg/kg, po; assay type: ADME, organism-based; settings: in vivo; how it was run: as §3
[23] = Clearance in rat at 1 mg/kg, iv or 2 mg/kg, po; assay type: ADME, organism-based; settings: in vivo; how it was run: as §3
[24] = Dose normalized AUC in rat at 2 mg/kg, po; assay type: ADME, organism-based; settings: in vivo; how it was run: as §3
[25] = Volume of distribution at steady state in rat at 1 mg/kg, iv or 2 mg/kg, po; assay type: ADME, organism-based; settings: in vivo, read-out: Vdss; how it was run: as §3
[26] = target: T2, ATP-sensitive inward rectifier potassium channel 1; test: Inhibition of ROMK (unknown origin) expressed in CHO cells after 6 mins by electrophysiological assay; assay type: cell-based
Homo sapiens [27] = organism: Homo sapiens; test: Selectivity ratio of IC50 for human ERG to IC50 for ROMK (unknown origin) expressed in CHO cells by electrophysiological assay; assay type: cell-based
How it was run: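 Both channels were tested in electrophysiology (EP) assays. The ratio is the hERG EP IC50 divided by the ROMK EP IC50.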

Rattus norvegicus [28] = test: Antihypertensive activity in spontaneously hypertensive rat assessed as reduction in systolic blood pressure at 25 mg/kg via oral gavage qd administered for 4 days measured on day 4 by telemetry (reference value: 2.5 +/- 2.2 mmHg); assay type: functional
Rattus norvegicus [29] = test: Kaliuretic activity in Sprague-Dawley rat administered via oral gavage 30 mins prior to void induction by loading saline measured upto 4 hrs relative to vehicle treated control; assay type: functional; how it was run: as §2

Q: Which bioavailability [1] does the source give for Cc1c([C@H](O)CN2CCN(C[C@@H](O)c3ccc4c(c3C)COC4=O)CC2)ccc2c1COC2=O here?
A: 45%

Q: And the “fold change (FC)” value (Rattus norvegicus [2])?
A: 1.6

Q: What about the Vd [3] of the same compound?
A: 5.8 L/kg

Q: What about the half-life [4] of the same compound?
A: 51.6 min

Q: What about the IC50 [5] of the same compound?
A: 47 µM

Q: What about the “fold change (FC)” value (Rattus norvegicus [6]) of the same compound?
A: 1

Q: And the “fold change (FC)” value (Rattus norvegicus [7])?
A: 2.2

Q: What about the AUC/dose [8] of the same compound?
A: 0.13 µM·kg·h/mg

Q: What about the “fold change (FC)” value (Rattus norvegicus [9]) of the same compound?
A: 1.4

Q: What about the IC50 [10] of the same compound?
A: 22 µM

Q: And the “fold change (FC)” value (Rattus norvegicus [11])?
A: 1.3

Q: What about the “fold change (FC)” value (Rattus norvegicus [12]) of the same compound?
A: 1.5

Q: And the clearance [13]?
A: 82 mL/min/kg

Q: What about the “fold change (FC)” value (Rattus norvegicus [14]) of the same compound?
A: 0.9

Q: What about the “fold change (FC)” value (Rattus norvegicus [15]) of the same compound?
A: 1.1

Q: And the “fold change (FC)” value (Rattus norvegicus [16])?
A: 1.9

Q: Which results are given for Cc1c([C@H](O)CN2CCN(C[C@H](O)c3ccc4c(c3C)COC4=O)CC2)ccc2c1COC2=O?
A: bioavailability [1]: 44%; fold change (FC) (Rattus norvegicus [2]): 3.5; Vd [3]: 4.5 L/kg; half-life [4]: 84 min; IC50 [5]: 100 µM; fold change (FC) (Rattus norvegicus [6]): 1.3; fold change (FC) (Rattus norvegicus [7]): 4.1; AUC/dose [8]: 0.3 µM·kg·h/mg; IC50 [10]: > 30 µM; fold change (FC) (Rattus norvegicus [12]): 3.7; clearance [13]: 54 mL/min/kg; fold change (FC) (Rattus norvegicus [14]): 1.1; fold change (FC) (Rattus norvegicus [16]): 4.5

Q: Which IC50 [17] does the source give for Cc1c(CCN2CCN(CC(O)c3ccc4c(c3C)COC4=O)CC2)ccc2c1COC2=O (centres undefined) here?
A: 0.034 µM

Q: With Cc1c(C(O)CN2CCN(C(=O)Cc3ccc(-n4cnnn4)cc3)CC2)ccc2c1COC2=O (centres undefined) as the compound, how does the Ratio IC50 (Homo sapiens [18]) read?
A: 200

Q: What about the IC50 [5] of the same compound?
A: 100 µM

Q: What about the IC50 [17] of the same compound?
A: 0.51 µM

Q: Which results are given for Cc1c(C(C)CN2CCN(C(=O)Cc3ccc(-n4cnnn4)cc3)CC2)ccc2c1COC2=O (centres undefined)?
A: Ratio IC50 (Homo sapiens [18]): 380; IC50 [5]: 60 µM; IC50 [17]: 0.16 µM

Q: Which Ratio IC50 (Homo sapiens [18]) does the source give for Cc1c(CCN2CCN(CCc3ccc4c(c3C)COC4=O)CC2)ccc2c1COC2=O here?
A: 39

Q: And the IC50 [5]?
A: 3 µM

Q: For Cc1c(C(O)CN2CCN(CC(O)c3ccc4c(c3C)COC4=O)CC2)ccc2c1COC2=O (centres undefined), which “fold change (FC)” value (Rattus norvegicus [19]) is on record?
A: 6.8

Q: And the IC50 [5]?
A: 23 µM

Q: What about the “fold change (FC)” value (Rattus norvegicus [7]) of the same compound?
A: 9.4

Q: And the “fold change (FC)” value (Rattus norvegicus [20])?
A: 9.5

Q: And the IC50 [10]?
A: 28 µM

Q: What about the “fold change (FC)” value (Rattus norvegicus [16]) of the same compound?
A: 6.7

Q: What does the source list for Cc1c(C(F)CN2CCN(C(=O)Cc3ccc(-n4cnnn4)cc3)CC2)ccc2c1COC2=O (centres undefined)?
A: bioavailability [21]: 36%; Ratio IC50 (Homo sapiens [18]): 1000; half-life [22]: 21 min; IC50 [5]: 68 µM; clearance [23]: 58 mL/min/kg; IC50 [17]: 0.069 µM; AUC/dose [24]: 0.23 µM·h; Vd [25]: 1.4 L/kg

Q: Which Ratio IC50 (Homo sapiens [18]) does the source give for Cc1c(C(F)CN2CCN(CC(F)c3ccc4c(c3C)COC4=O)CC2)ccc2c1COC2=O (centres undefined) here?
A: 420

Q: And the “fold change (FC)” value (Rattus norvegicus [19])?
A: 3

Q: And the IC50 [5]?
A: 40 µM

Q: And the “fold change (FC)” value (Rattus norvegicus [7])?
A: 1.7

Q: And the IC50 [26]?
A: 0.117 µM

Q: What about the “fold change (FC)” value (Rattus norvegicus [20]) of the same compound?
A: 3

Q: And the Ratio IC50 (Homo sapiens [27])?
A: > 770

Q: What about the IC50 [10] of the same compound?
A: > 90 µM

Q: What about the IC50 [17] of the same compound?
A: 0.096 µM

Q: What about the “fold change (FC)” value (Rattus norvegicus [16]) of the same compound?
A: 1.6

Q: For NS(=O)(=O)c1cc2c(cc1Cl)NCNS2(=O)=O [HYDROCHLOROTHIAZIDE], which Activity (Rattus norvegicus [28]) is on record?
A: 15 mmHg

Q: What about the “fold change (FC)” value (Rattus norvegicus [29]) of the same compound?
A: 2
